{"source": "PubChem BioAssay AID1736", "about": "(Vanderbilt High Throughput Screening Facility, 2009)", "note": "Results filed as inconclusive are left out. Active and inactive are the calls of the source.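 The calls were made as follows: active = dose curve converging in at least two of three replicates, whether well supported or a less certain trend; inactive = fewer than two replicates with a converged curve.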", "data": [{"target": "Solute carrier family 12 member 5 (Homo sapiens) (UniProt Q9H2X9)", "sequence (Q9H2X9 whole entry, looked up)": "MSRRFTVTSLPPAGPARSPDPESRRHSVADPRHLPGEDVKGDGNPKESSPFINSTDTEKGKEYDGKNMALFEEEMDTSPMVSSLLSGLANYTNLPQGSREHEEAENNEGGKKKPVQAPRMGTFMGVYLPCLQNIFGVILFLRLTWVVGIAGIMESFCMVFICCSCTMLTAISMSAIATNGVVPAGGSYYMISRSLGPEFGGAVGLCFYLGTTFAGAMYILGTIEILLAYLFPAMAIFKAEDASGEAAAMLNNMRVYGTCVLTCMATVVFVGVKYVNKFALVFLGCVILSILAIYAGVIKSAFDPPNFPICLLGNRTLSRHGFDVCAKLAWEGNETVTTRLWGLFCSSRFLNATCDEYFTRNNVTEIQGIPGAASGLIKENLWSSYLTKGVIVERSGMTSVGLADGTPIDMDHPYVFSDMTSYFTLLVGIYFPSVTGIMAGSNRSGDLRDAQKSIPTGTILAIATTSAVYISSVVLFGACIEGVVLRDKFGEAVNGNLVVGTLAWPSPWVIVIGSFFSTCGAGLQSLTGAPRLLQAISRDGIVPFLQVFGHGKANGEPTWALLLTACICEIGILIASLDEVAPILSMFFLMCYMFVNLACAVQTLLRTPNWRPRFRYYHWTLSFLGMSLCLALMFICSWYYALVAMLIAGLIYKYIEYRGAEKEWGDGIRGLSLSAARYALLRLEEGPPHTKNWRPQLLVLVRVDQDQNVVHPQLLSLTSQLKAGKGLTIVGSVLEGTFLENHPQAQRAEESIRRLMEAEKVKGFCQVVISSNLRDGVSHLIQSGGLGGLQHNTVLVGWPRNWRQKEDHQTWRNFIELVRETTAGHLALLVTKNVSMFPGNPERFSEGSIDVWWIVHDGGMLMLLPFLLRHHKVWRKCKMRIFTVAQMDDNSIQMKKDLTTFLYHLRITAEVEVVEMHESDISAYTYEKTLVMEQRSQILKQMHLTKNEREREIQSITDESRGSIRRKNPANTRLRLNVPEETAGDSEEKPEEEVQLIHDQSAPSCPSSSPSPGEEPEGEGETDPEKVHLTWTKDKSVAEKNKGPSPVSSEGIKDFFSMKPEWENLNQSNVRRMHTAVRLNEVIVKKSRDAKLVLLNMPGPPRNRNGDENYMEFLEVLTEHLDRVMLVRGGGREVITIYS", "assay": "concentration-response of KCC2 transport modulators – cell-based, HEK293 KCC2, FluoZin-2 fluorescence, dose response (AID 1736)", "details": "HEK293-KCC2 thallium flux", "outline": "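Material: KCC2-expressing HEK cells. Medium: HEPES-buffered HBSS plus 0.2 mM ouabain. Probe or stimulus: thallium-containing stimulus buffer for thallium flux. Doses: 11-point threefold dilution series, top dose 30 µM. Technique: thallium-flux fluorescence, FluoZin-2, 480/540 nm. Read-out basis: EC50 from normalized 10–20 s fluorescence slope. Repeats: triplicate wells, each replicate curve fitted separately.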", "values": [{"smiles": "N#CC1=C(N)NC(SCc2ccccc2)=C(C#N)C12CCCCC2", "EC50": "inactive"}, {"smiles": "O=C1C2Sc3[nH]c(=O)sc3C(c3ccccc3)C2C(=O)N1c1ccccc1", "note": "(centres undefined)", "EC50": "67.7 nM"}, {"smiles": "NC(=S)N=Nc1c(O)n(Cc2ccccc2)c2ccccc12", "EC50": "427 nM"}, {"smiles": "O=C(Nn1c(O)c(C=C2N=c3ccccc3=N2)sc1=S)c1ccccc1Cl", "EC50": "117 nM"}, {"smiles": "COc1ccccc1NC(=S)N=Nc1c(O)[nH]c2ccc(Br)cc12", "EC50": "508 nM"}, {"smiles": "C/C(=N\\NC(=O)c1ccc(Br)cc1)C1C(=O)c2ccccc2C1=O", "EC50": "inactive"}, {"smiles": "O=C(Nn1c(O)c(C=C2N=c3ccccc3=N2)sc1=S)c1ccccc1", "EC50": "inactive"}, {"smiles": "Cc1ccc(/C=C2\\SC(=S)N(/N=C/c3cc([N+](=O)[O-])ccc3O)C2=O)o1", "EC50": "inactive"}, {"smiles": "Cc1cccc(NC(=S)N=Nc2c(O)n(CN3CCOCC3)c3ccccc23)c1C", "EC50": "inactive"}]}]}
